Measured values from ChEMBL document CHEMBL3616408, “Elaboration of a fragment library hit produces potent and selective aspartate semialdehyde dehydrogenase inhibitors” (Bioorg Med Chem, 2015).
pKi: −log10 of the molar value. Activity calls are given as the source filed them. The rule behind the calls is not given here.

Tests used:
[1] = Inhibition of Streptococcus pneumoniae ASADH using aspartate semialdehyde and NADP+
Outline: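 Recombinant enzyme, stored at -20 °C in 50 mM HEPES pH 7, 1 mM EDTA, 1 mM DTT. Reverse reaction run at room temperature in 120 mM CHES pH 8.6, 200 mM KCl, with 0.15 mM ASA, 1.5 mM NADP and 20 mM phosphate; 30 μg ml−1 enzyme starts it. NADPH formation read at 340 nm. Inhibitor serially diluted; Ki from Dixon plot of initial velocities, assuming competition with ASA.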

[2] = (§1) Inhibition of Vibrio cholerae ASADH using aspartate semialdehyde and NADP+; conditions: for pKi: read-out: Ki
[3] = Selectivity index, ratio of Ki for Vibrio cholerae ASADH to KI for Streptococcus pneumoniae ASADH
Outline: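 Recombinant S. pneumoniae and V. cholerae ASADH, stored at -20 °C in 50 mM HEPES pH 7, 1 mM EDTA, 1 mM DTT. Reverse reaction run at r.t. in 120 mM CHES pH 8.6, 200 mM KCl, with 1.5 mM NADP, 20 mM phosphate, and ASA at 0.15 mM (sp) or 0.3 mM (vc). Enzyme was 30 μg ml−1. NADPH formation was read at 340 nm. Serially diluted inhibitor gave initial velocities, and Ki came from Dixon plots assuming competition with ASA. The index is vc Ki divided by sp Ki.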

Vibrio cholerae [4] = assay: as §1
Vibrio cholerae [5] = assay: Inhibition of Vibrio cholerae ASADH up to 2 mM using aspartate semialdehyde and NADP+
Outline: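 Recombinant V. cholerae enzyme assayed in reverse direction at r.t. in 120 mM CHES pH 8.6 with 200 mM KCl, 0.3 mM ASA, 1.5 mM NADP and 20 mM phosphate. Reaction started with 30 μg ml−1 enzyme, and NADPH formation followed at 340 nm. Inhibitor tested at concentrations up to 2 mM.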

Vibrio cholerae [6] = assay: Inhibition of Vibrio cholerae ASADH up to 4 mM using aspartate semialdehyde and NADP+
Outline: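 Recombinant V. cholerae enzyme assayed in reverse direction at r.t. in 120 mM CHES pH 8.6 with 200 mM KCl, 0.3 mM ASA, 1.5 mM NADP and 20 mM phosphate. Reaction started with 30 μg ml−1 enzyme, and NADPH formation followed at 340 nm. Inhibitor tested at concentrations up to 4 mM.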

SMILES	pKi [1]	pKi [2]	Ratio Ki [3]	inhibition (Vibrio cholerae [4])	Ki [2]	inhibition (Vibrio cholerae [5])	inhibition (Vibrio cholerae [6])
O=C(O)c1ccc(CN[C@@H](CO)C(=O)O)cc1C(=O)O	3.49	3.18					
N#CCCN(CC(=O)O)Cc1ccc(C(=O)O)c(C(=O)O)c1	3.66	3.30					
Cc1ccc(CN(CC(=O)O)Cc2ccc(C(=O)O)c(C(=O)O)c2)cc1	4.20	3.22	10				
O=C(O)CN(Cc1ccc(OC(F)F)cc1)Cc1ccc(C(=O)O)c(C(=O)O)c1	4.27	3.16	10				
O=C(O)CN(Cc1cccc(C(F)(F)F)c1)Cc1ccc(C(=O)O)c(C(=O)O)c1	3.36	3.17	10				
CN(CC(=O)O)Cc1cccc(C(=O)O)c1C(=O)O	2.74			inactive			
C[C@H](NCc1ccc(C(=O)O)c(C(=O)O)c1)C(=O)O	3.53	3.22					
C=CCN(CC(=O)O)Cc1ccc(C(=O)O)c(C(=O)O)c1	3.52	3.18					
O=C(O)CN(CCN1CCOCC1)Cc1ccc(C(=O)O)c(C(=O)O)c1	3.75	3.16					
O=C(O)CN(Cc1ccc(C(F)(F)F)cc1)Cc1ccc(C(=O)O)c(C(=O)O)c1	4.62	3.20	10				
O=C(O)CN(Cc1cccc(Br)c1)Cc1ccc(C(=O)O)c(C(=O)O)c1	3.35	3.18	10				
O=C([O-])CCNCc1ccc(C(=O)[O-])c(C(=O)[O-])c1.[Na+].[Na+].[Na+]	2.62				Not Active	inactive	
Cc1cccc(CN(CC(=O)O)Cc2ccc(C(=O)O)c(C(=O)O)c2)c1	3.37	3.16	10				
O=CCN(CC(=O)O)Cc1ccc(C(=O)O)c(C(=O)O)c1	3.56	3.18					
O=C(O)CNCc1ccc(C(=O)O)c(C(=O)O)c1	3.61	3.28	2				
O=C(O)CN(Cc1ccc(C(=O)O)cc1)Cc1ccc(C(=O)O)c(C(=O)O)c1	4.14	3.20	10				
O=C([O-])CCN(Cc1ccc(C(F)(F)F)cc1)Cc1ccc(C(=O)[O-])c(C(=O)[O-])c1.[Na+].[Na+].[Na+]	2.42				Not Active		inactive
NC(=O)c1ccc(CN(CC(=O)O)Cc2ccc(C(=O)O)c(C(=O)O)c2)cc1	3.64	3.19	10				
O=C(O)CN(Cc1ccc(OC(F)(F)F)cc1)Cc1ccc(C(=O)O)c(C(=O)O)c1	4.44	3.18	10				
CC(C)(C)c1ccc(CN(CC(=O)O)Cc2ccc(C(=O)O)c(C(=O)O)c2)cc1	4.80	3.19	10				
CN(CC(=O)O)Cc1ccc(C(=O)O)c(C(=O)O)c1	3.53	3.17					
O=C(O)CN(Cc1ccc(C(=O)O)c(C(=O)O)c1)Cc1ccccc1OC(F)(F)F	3.27	3.15	10				
O=C(O)CN(Cc1ccccc1)Cc1ccc(C(=O)O)c(C(=O)O)c1	3.53	3.16					
O=C(O)CN(Cc1ccc(Br)cc1)Cc1ccc(C(=O)O)c(C(=O)O)c1	4.24	3.20	10				
O=C(O)CN(Cc1ccc(C(=O)O)c(C(=O)O)c1)Cc1ccccc1Br	3.28	3.13	10				
O=C(O)CN(Cc1ccc(/C=C/Cc2ccccc2)cc1)Cc1ccc(C(=O)O)c(C(=O)O)c1	3.32	2.96	10				
O=C(O)CN(Cc1cccc(OC(F)(F)F)c1)Cc1ccc(C(=O)O)c(C(=O)O)c1	3.37	3.16	10				
O=C([O-])CCN(Cc1ccc(Br)cc1)Cc1ccc(C(=O)[O-])c(C(=O)[O-])c1.[Na+].[Na+].[Na+]	2.44				Not Active		inactive
Cc1ccccc1CN(CC(=O)O)Cc1ccc(C(=O)O)c(C(=O)O)c1	3.28	3.14	10				
O=C(O)CN(Cc1ccc(C(=O)O)c(C(=O)O)c1)Cc1ccccc1C(F)(F)F	3.29	3.14	10				
